Data on four compounds can be found in ChEMBL document CHEMBL5532699, “Design, docking optimization, and evaluation of biotin-PEG4-1,8-naphthalimide as a potent and safe antitumor agent with dual targeting of ferroptosis and DNA” (RSC Med Chem, 2024).

The structures appear in SMILES notation.

Data set [1] in a line: Toxicity in nude mouse xenografted with human U-251 cells assessed as decrease in body weight at 25 mg/kg, ip administered once every two days for 21 days. The data set is classed as organism-based. To be noted: in vivo, 504 h, time 21 day. Summed up:
(§1)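 1×10^6 tumor cells injected s.c. into the right flank of nude mice. At mean tumor volume 60–80 mm³, animals randomized to vehicle or treatment groups (n = 6). Compound in 5% v/v DMSO/saline given i.p. every 2 days. Tumor size and weight recorded; volume = lw²/2 from length and width. Body weight tracked as the systemic toxicity index.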
(In general: Xenograft models place foreign cells or tissue in a host animal.)

The nature of data set [2]: Toxicity in nude mouse xenografted with human U-251 cells assessed as decrease in animal movement at 25 mg/kg, ip administered once every two days for 21 days. The data set is classed as organism-based. The settings on record: in vivo, 504 h, time 21 day. Summed up: as §1
The test system of data set [3] is U-251. As to the kind of experiment: Antiproliferative activity against human U-251 cells incubated for 48 hrs by MTT assay. The data set is classed as functional, cell-based. The settings on record: U-251, 48 h. The essentials: (§2)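 Monolayer cells in DMEM with 10% FBS, penicillin and streptomycin, 37°C, 5% CO2. Exponentially growing cells were seeded in 96-well plates and exposed to compound for 48 h. MTT was then added for 4 h at 37°C. Medium was removed, formazan dissolved in DMSO, and OD read at 490 nm. Each plate had five replicate wells, and assays were repeated three times per line.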

Data set [4] deals with U-251. Nature of the data set: Antitumor activity against human U-251 cells xenografted in nude mouse assessed as tumor inhibition ratio at 25 mg/kg, ip administered once every two days for 21 days relative to control. The data set is classed as functional. To be noted: U-251, 504 h, time 21 day. The essentials:
as §1

The nature of data set [5]: Cytotoxicity against HK-2 cells incubated for 48 hrs by MTT assay. The settings on record: human. The data set is classed as toxicity, cell-based. The essentials:
as §2

Another data set deals with HCT-116. As to the kind of experiment: Antiproliferative activity against human HCT-116 cells incubated for 48 hrs by MTT assay. The data set is classed as functional, cell-based. The settings on record: HCT-116, 48 h. The essentials: as §2
Another data set relates to MDA-MB-231. As to the kind of experiment: Antiproliferative activity against human MDA-MB-231 cells incubated for 48 hrs by MTT assay. The data set is classed as functional, cell-based. The settings on record: MDA-MB-231, 48 h. Summed up: as §2
A short description of data set [6]: Cytotoxicity against HUVEC cells incubated for 48 hrs by MTT assay. The data set is classed as toxicity, cell-based. To be noted: human. Summed up:
as §2
Background: Tetrazolium assays rely on reduction of a dye to a coloured formazan, in cell work by metabolically active cells.

The test system of another data set is A549. Nature of the data set: Antiproliferative activity against human A549 cells incubated for 48 hrs by MTT assay. The settings on record: A549, 48 h. The data set is classed as functional, cell-based. The essentials: as §2
Data set [7] is described as follows: Toxicity in nude mouse xenografted with human U-251 cells assessed as decrease in body weight at 10 mg/kg, ip administered once every two days for 21 days. The data set is classed as organism-based. The settings on record: in vivo, 504 h, time 21 day. The essentials: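 Subcutaneous xenograft in nude mice (1×10^6 cells, right flank). At 60–80 mm³, mice were randomised (n = 6 per group) to solvent control or treatment. Compound in 5% v/v DMSO/saline was given i.p. once every 2 days. Body weight was recorded as the indicator of systemic toxicity.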

A further data set deals with T-24. As to the kind of experiment: Antiproliferative activity against human T24 cells incubated for 48 hrs by MTT assay. The data set is classed as functional, cell-based. To be noted: T-24, 48 h. The essentials:
as §2

A short description of data set [8]: Toxicity in nude mouse xenografted with human MGC-803 cells assessed as pathological changes in spleen at 5 mg/kg, ip administered once every two days for 21 days by H and E staining based analysis. To be noted: in vivo, 504 h, time 21 day. The data set is classed as organism-based. Summed up:
(§3)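 Major organs from MGC-803 xenograft nude mice (i.p. dosing in 5% DMSO/saline every 2 days, n = 6) were stained with haematoxylin-eosin and examined at 200×.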

The test system of data set [9] is MGC-803. As to the kind of experiment: Antitumor activity against human MGC-803 cells xenografted in nude mouse assessed as tumor inhibition ratio at 5 mg/kg, ip administered once every two days for 21 days relative to control. The settings on record: MGC-803, 504 h, time 21 day. The data set is classed as functional. The essentials: (§4)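 1×10^6 tumour cells were injected subcutaneously into the right flank of nude mice. At a mean tumour volume of 60–80 mm³, mice were randomised into solvent control and treated groups (n = 6). Compound in 5% v/v DMSO/saline was given i.p. every 2 days. Tumour length and width were measured, V = lw²/2, and tumour weight was recorded.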

Data set [10] can be described thus: Toxicity in nude mouse xenografted with human MGC-803 cells assessed as pathological changes in heart at 5 mg/kg, ip administered once every two days for 21 days by H and E staining based analysis. The data set is classed as organism-based. The settings on record: in vivo, 504 h, time 21 day. The essentials: as §3
Data set [11] relates to MGC-803. Nature of the data set: Antiproliferative activity against human MGC-803 cells incubated for 48 hrs by MTT assay. The data set is classed as functional, cell-based. The settings on record: MGC-803, 48 h. Summed up: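 Cells kept as monolayers in DMEM with 10% FBS, streptomycin and penicillin, 37°C, 5% CO₂. Exponentially growing cells seeded in 96-well plates, exposed 48 h, then MTT (10 mg/mL stock) for 4 h at 37°C. Medium removed, formazan dissolved in DMSO, OD read at 490 nm. Five wells per condition; each cell line run three times.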

In data set [12] the test system is U-251. Nature of the data set: Antitumor activity against human U-251 cells xenografted in nude mouse assessed as tumor inhibition ratio at 10 mg/kg, ip administered once every two days for 21 days relative to control. The data set is classed as functional. To be noted: U-251, 504 h, time 21 day. The essentials: as §4
The nature of data set [13]: Toxicity in nude mouse xenografted with human U-251 cells assessed as decrease in animal movement at 10 mg/kg, ip administered once every two days for 21 days. The data set is classed as organism-based. To be noted: in vivo, 504 h, time 21 day.
The nature of data set [14]: Toxicity in nude mouse xenografted with human MGC-803 cells assessed as pathological changes in liver at 5 mg/kg, ip administered once every two days for 21 days by H and E staining based analysis. The settings on record: in vivo, 504 h, time 21 day. The data set is classed as organism-based. Summed up:
as §3

Data set [15] can be described thus: Toxicity in nude mouse xenografted with human MGC-803 cells assessed as pathological changes in lung at 5 mg/kg, ip administered once every two days for 21 days by H and E staining based analysis. The data set is classed as organism-based. To be noted: in vivo, 504 h, time 21 day. Summed up: as §3
A short description of data set [16]: Metabolic stability in male CD-1 mouse liver microsomes assessed as half life at 2 uM incubated for 60 min in the presence of NADPH by LC-MS/MS analysis. The data set is classed as ADME, Microsome. Summed up: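 Male CD-1 mouse liver microsomes at 0.5 mg/mL final in 100 mM phosphate buffer, pH 7.4. Mixture was preincubated with 1 mM NADPH (PBS only for the negative control) for 10 min at 37°C. Reaction was started with test compound at 2 µM final. Aliquots were taken at 0.5, 15, 30, 45 and 60 min into cold methanol with internal standard, centrifuged, and the supernatant analysed by LC-MS/MS.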
(In general: Liver microsomes are a subcellular fraction often used to study metabolism.)

Data set [17] deals with U-251. Nature of the data set: Antitumor activity against human U-251 cells xenografted in nude mouse assessed as tumor inhibition ratio at 5 mg/kg, ip administered once every two days for 21 days relative to control. The data set is classed as functional. To be noted: U-251, 504 h, time 21 day. Summed up:
as §1

The term IC50 denotes the concentration at which inhibition is half-maximal. Read a low IC50 as greater potency in that assay. For orientation: inhibition in vivo means the change of the read-out against control, counted positive when it falls. As for `Cn1nnc2c(C(N)=O)ncn2c1=O` [TEMOZOLOMIDE], the Activity entry in data set [1] and in data set [2] was “Toxic” each time. Also, in the data set on U-251 [3], the IC50 is greater than 50 µM. Moreover, the inhibition in vivo at 25 mg/kg in the data set with U-251 [4] stood at 74.2%.
Take `CN(C)CCN1C(=O)c2cccc3cc([N+](=O)[O-])cc(c23)C1=O` [MITONAFIDE]: the IC50 at 48 h is 2.13 µM in data set [5] and 5.9 µM in [6]. In addition, the IC50 is 12.2 µM in the data set on HCT-116, 9.68 µM with U-251 [3], 7.59 µM in the data set with MDA-MB-231 and 3.6 µM with A549.
In general, half-life refers to how long it takes for the measured level to halve. In the case of `CN(C)CCN1C(=O)c2cccc3c(N4CCNCC4)ccc(c23)C1=O`, the Activity result in data set [7] is on record as “Toxic”; in [8] it was “Non-Toxic”; in [10], “Non-Toxic”; in [13], “Toxic”; in data set [14], “Non-Toxic”; in data set [15] it was “Non-Toxic”. For the same compound, the IC50 in the data set with T-24 stood at 5.86 µM; in the data set with MGC-803 [11], 1.72 µM; in the data set with HCT-116 it was 7.15 µM; in the data set on U-251 [3], 10.5 µM; in the data set on MDA-MB-231 it was 0.96 µM; with A549, 13.5 µM. Moreover, the values for the IC50 at 48 h in data set [5] and in data set [6] were 6.38 µM and 1.99 µM, respectively. For the same compound, the inhibition in vivo at 5 mg/kg with MGC-803 [9] is 40.3%. For the same compound, the inhibition in vivo at 10 mg/kg in the data set with U-251 [12] was 71.5%. In addition, the half-life at 2 µM in [16] is greater than 3.08 h.
`CN(C)CCN1C(=O)c2cccc3cc(N)cc(c23)C1=O` [AMONAFIDE]: the IC50 with T-24 was 7.94 µM; in the data set on HCT-116 it was 25.7 µM; in the data set with U-251 [3] it was greater than 50 µM; in the data set with MDA-MB-231, 21.1 µM; in the data set on A549 it was 12.4 µM. In addition, the IC50 at 48 h in [5] stood at 27.2 µM; in data set [6] it was 21.9 µM. Further, the inhibition in vivo at 5 mg/kg in the data set on U-251 [17] was determined as 35.4%; with MGC-803 [9], 42.2%.
